Consider 29 compounds from article PMC2670241 (Journal of neurochemistry, 2009).

In one assay the target is MOR23-1 (Mus musculus, UniProt Q8VG01). It counts as cell-based. Particulars: read-out: Response normalized to the response of the same oocyte to 100 μM nonanoic acid.
In another assay the target is MOR32-11 (Mus musculus, UniProt Q8VF06). It counts as cell-based. Conditions: for activation / activation at 3 µM / activation at 10 µM / activation at 30 µM: read-out: Response normalized to the response of the same oocyte to 100 μM nonanoic acid.
Another assay relates to MOR40-4 (S83). Particulars: ref Malnic et al., 1999; cited from earlier work.
For assay [1], the target named is T1, MOR174-9 (mOR-EG) (Mus musculus, UniProt Q920P2).
T1 sequence (Q920P2 1-313): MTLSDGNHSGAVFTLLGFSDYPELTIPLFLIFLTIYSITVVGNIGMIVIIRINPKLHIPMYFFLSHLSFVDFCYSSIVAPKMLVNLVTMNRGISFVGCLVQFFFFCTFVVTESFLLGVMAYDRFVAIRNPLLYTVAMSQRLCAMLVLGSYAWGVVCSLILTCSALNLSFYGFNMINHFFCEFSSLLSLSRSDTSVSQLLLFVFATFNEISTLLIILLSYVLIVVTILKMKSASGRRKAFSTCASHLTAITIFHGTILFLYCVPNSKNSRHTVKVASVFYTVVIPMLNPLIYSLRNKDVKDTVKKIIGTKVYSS
Format: cell-based. Particulars: each at 100 μM, 15 sec application.

Assay [2] deals with oocytes expressing Gαolf and CFTR, but no receptor. The assay can be described thus: Control oocytes expressing Gαolf and CFTR, but no receptor. It counts as cell-based, Xenopus laevis. Particulars: 100 μM, 15 sec application. In outline:
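Xenopus oocytes were defolliculated with collagenase B for 2 h at room temperature and injected with human Gαolf (10 ng) and CFTR (1 ng) cRNA in 23 nl water, with no receptor. Under voltage clamp in ND96 (pH 7.5), test compounds from 1 M DMSO stocks, diluted in ND96, were applied for 15 sec. 1 mM IBMX served as receptor-independent CFTR activator. Read-out was current.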

Assay [3] addresses T1, MOR174-9 (mOR-EG). Particulars: ref Abaffy et al., 2006; cited from earlier work.

Sequence of MOR32-11 (Q8VF06 1-312): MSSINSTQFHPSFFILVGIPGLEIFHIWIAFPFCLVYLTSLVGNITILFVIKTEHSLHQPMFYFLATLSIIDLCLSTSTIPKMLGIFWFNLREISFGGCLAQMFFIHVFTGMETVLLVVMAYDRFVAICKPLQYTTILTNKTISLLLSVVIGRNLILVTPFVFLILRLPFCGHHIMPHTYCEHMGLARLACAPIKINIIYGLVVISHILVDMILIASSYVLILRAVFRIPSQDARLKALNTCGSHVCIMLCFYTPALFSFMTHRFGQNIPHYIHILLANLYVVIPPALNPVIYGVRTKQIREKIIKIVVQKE

For the compound `O=C(O)CCCCCBr` [6-Bromo-hexanoic acid, 6-bromohexanoic acid], on MOR23-1, the activation is 61 ± 7%, the activation at 3 µM was determined as 0%, the activation at 10 µM worked out at 0% and the activation at 30 µM turned out to be 22 ± 6%. On MOR32-11, the activation amounted to 0%.
In the case of `O=C(O)CCCCCCCBr` [8-Bromo-octanoic acid, 8-bromooctanoic acid], at MOR23-1, the activation was 32 ± 6%, the activation at 3 µM turned out to be 0%, the activation at 10 µM stood at 0% and the activation at 30 µM was 43 ± 8%. Moreover, on MOR32-11, the activation was 0%. Besides, in the assay with MOR40-4 (S83), the “Response of MOR40-4 (S83) to odorant (previously shown)” value (“Response of MOR40-4 (S83) to odorant” below) is listed as “respond”.
In the case of `O=C(O)CCCCCCCCCBr` [10-Bromo-decanoic acid, 10-bromodecanoic acid], the activation on MOR23-1 was found to be 0%. Moreover, on MOR32-11, the activation was found to be 60 ± 4%, the activation at 3 µM was found to be 0%, the activation at 10 µM amounted to 0% and the activation at 30 µM was 0%.
`O=C(O)CCCCCCCCCCBr` [11-Bromo-undecanoic acid]: the activation on MOR23-1 stood at 0%. Further, at MOR32-11, the activation was 27 ± 10%, the activation at 3 µM worked out at 0%, the activation at 10 µM was 0% and the activation at 30 µM amounted to 0%.
Take `O=C(O)CCCCCCCCCCCBr` [12-Bromo-dodecanoic acid]: the activation on MOR23-1 came to 0%; on MOR32-11, 6 ± 2%.
With `C=C(C)[C@H]1CC=C(C)C(=O)C1` [(+) carvone], the “Response of MOR174-9 to odorant” value on MOR174-9 (mOR-EG) [1] is recorded as “does not respond”.
For the compound `C=C(C)[C@@H]1CC=C(C)C(=O)C1` [(−) carvone], at MOR174-9 (mOR-EG) [1], the “Response of MOR174-9 to odorant” value is “does not respond”.
For `CCCCCCCCCC=O` [Decanal], the activation on MOR23-1 was 0%. In addition, on MOR32-11, the activation worked out at 23 ± 5%, the activation at 3 µM was found to be 0%, the activation at 10 µM came out at 0% and the activation at 30 µM was found to be 0%.
In the case of `CCCCCCCCCC(=O)O` [Decanoic acid], the activation on MOR23-1 came to 0%. Also, on MOR32-11, the activation is 122 ± 8%, the activation at 3 µM was found to be 0%, the activation at 10 µM came out at 13 ± 3% and the activation at 30 µM turned out to be 0%.
For the compound `CCCCCCCCCCCC=O` [Dodecanal], the activation on MOR23-1 was found to be 0%. Also, at MOR32-11, the activation stood at 25 ± 3%, the activation at 3 µM came to 0%, the activation at 10 µM came to 0% and the activation at 30 µM was 0%.
In the case of `CCCCCCCCCCCC(=O)O` [Dodecanoic acid], at MOR32-11, the activation at 3 µM worked out at 0%, the activation at 10 µM came out at 0% and the activation at 30 µM turned out to be 0%.
For `CCCCCCC(=O)O` [Heptanoic acid], at MOR23-1, the activation came to 64 ± 10%, the activation at 3 µM stood at 0%, the activation at 10 µM turned out to be 10 ± 3% and the activation at 30 µM stood at 17 ± 4%. At MOR32-11, the activation is 35 ± 6%, the activation at 3 µM was found to be 0%, the activation at 10 µM was 13 ± 5% and the activation at 30 µM was determined as 40 ± 12%. In addition, at MOR32-11 (up to a concentration of 1 mM, data not shown), the “Saturation of dose-response at MOR32-11” value is “failed to saturate”.
Regarding `CCCCCCCCC=O` [Nonanal], at MOR23-1, the activation was found to be 0%. Besides, at MOR32-11, the activation was determined as 32 ± 6%, the activation at 3 µM was 0%, the activation at 10 µM turned out to be 0% and the activation at 30 µM was determined as 0%.
For the compound `CCCCCCCCC(=O)O` [Nonanoic acid], at MOR23-1, the activation is 100%, the activation at 3 µM was determined as 0%, the activation at 10 µM amounted to 11 ± 4% and the activation at 30 µM amounted to 48 ± 8%. Moreover, on MOR32-11, the activation stood at 100%, the activation at 3 µM was found to be 0%, the activation at 10 µM was found to be 25 ± 4% and the activation at 30 µM is 61 ± 8%. Further, the “Response of MOR40-4 (S83) to odorant” value with MOR40-4 (S83) was “respond”.
With `CCCCCCCC=O` [Octanal], on MOR23-1, the activation came out at 198 ± 27%, the activation at 3 µM worked out at 35 ± 5%, the activation at 10 µM is 76 ± 13% and the activation at 30 µM turned out to be 107 ± 7%. At MOR32-11, the activation was 22 ± 6%, the activation at 3 µM was found to be 0%, the activation at 10 µM came out at 0% and the activation at 30 µM was found to be 0%.
On to `CCCCCCCC(=O)O` [Octanoic acid], for which, at MOR23-1, the activation came out at 178 ± 29%, the activation at 3 µM turned out to be 70 ± 11%, the activation at 10 µM was 112 ± 17% and the activation at 30 µM was 158 ± 12%. On MOR32-11, the activation was 76 ± 6%, the activation at 3 µM was determined as 0%, the activation at 10 µM came to 27 ± 7% and the activation at 30 µM is 83 ± 14%. The “Response of MOR40-4 (S83) to odorant” value in the assay on MOR40-4 (S83) was “respond”.
On to `CCCCCCCCO` [Octanol], for which, on MOR23-1, the activation was found to be 100 ± 6%, the activation at 10 µM worked out at 23 ± 2% and the activation at 30 µM was 68 ± 13%. On MOR32-11, the activation worked out at 0%.
As to `CCCCCCCCCCC=O` [Undecanal], the activation at MOR23-1 is 0%. For the same compound, on MOR32-11, the activation worked out at 16 ± 3%, the activation at 3 µM amounted to 0%, the activation at 10 µM is 0% and the activation at 30 µM was 0%.
Take `O=C(O)CCCCCCCCCC(=O)O` [Undecanedioic acid]: the activation at MOR23-1 and on MOR32-11 was 0% throughout.
As to `CCCCCCCCCCC(=O)O` [Undecanoic acid], the activation at MOR23-1 came out at 0%. On MOR32-11, the activation amounted to 98 ± 22%, the activation at 3 µM was determined as 0%, the activation at 10 µM turned out to be 0% and the activation at 30 µM stood at 26 ± 8%.
For the compound `CCCCCCCCCCCO` [Undecanol], the activation was determined as 0% at MOR23-1 and 6 ± 2% at MOR32-11.
Regarding `CCCCO` [butanol], the “Response of MOR174-9 to odorant” value at MOR174-9 (mOR-EG) [1] is “does not respond”.
For `CCOc1cc(C=O)ccc1O` [ethyl vanillin], the “Response of MOR174-9 to odorant” value on MOR174-9 (mOR-EG) [1] was “responds”. Further, the “Response of oocytes expressing Gαolf and CFTR, but no receptor” value (from here on “Response … but no receptor”) in assay [2] is given as “do not respond”.
Take `C=CCc1ccc(O)c(OC)c1` [eugenol]: at MOR174-9 (mOR-EG) [1], the “Response of MOR174-9 to odorant” value is on record as “responds”. In addition, in assay [2], the “Response … but no receptor” value is listed as “do not respond”.
For the compound `CC(C)=CCC/C(C)=C/CO` [geraniol], the “Response of MOR174-9 to odorant” value at MOR174-9 (mOR-EG) [1] is “does not respond”.
Still for that read-out and setting: in the case of `COc1ccccc1O` [guaiacol] it was “does not respond”.
On to `C/C=C/c1ccc(OC)c(OC)c1` [methylisoeugenol], for which, on MOR174-9 (mOR-EG) [3], the “Antagonism of the response to eugenol of MOR174-9 expressed in oocytes” value is given as “can antagonize”.
In the case of `CCCCCCCCCO` [nonanol], the “Response of MOR40-4 (S83) to odorant” value in the assay on MOR40-4 (S83) is “respond”.
As to `COc1cc(C=O)ccc1O` [vanillin], at MOR174-9 (mOR-EG) [1], the “Response of MOR174-9 to odorant” value is recorded as “responds”. Further, the “Response … but no receptor” value in assay [2] is listed as “do not respond”.
